Source: ChEMBL document CHEMBL3352004, “(7-Benzyloxy-2,3-dihydro-1H-pyrrolo[1,2-a]indol-1-yl)acetic Acids as S1P1 Functional Antagonists” (ACS Med Chem Lett, 2014)
Values after ≈ are worked out from the molar mass of the structure shown. Each block holds one compound with its values, some of them ahead of it.

Key:
[1] = Activation of Inward rectifier potassium channel in human atrial myocytes; type: cell-based; conditions: Cardiac atrium
[2] = target: Sphingosine 1-phosphate receptor 1 (Rattus norvegicus, UniProt P48303); test: Agonist activity at rat S1P1 receptor assessed as cAMP accumulation by HTRF assay; type: functional
Sequence of Sphingosine 1-phosphate receptor 1 (Rattus norvegicus, UniProt P48303) (P48303 whole entry): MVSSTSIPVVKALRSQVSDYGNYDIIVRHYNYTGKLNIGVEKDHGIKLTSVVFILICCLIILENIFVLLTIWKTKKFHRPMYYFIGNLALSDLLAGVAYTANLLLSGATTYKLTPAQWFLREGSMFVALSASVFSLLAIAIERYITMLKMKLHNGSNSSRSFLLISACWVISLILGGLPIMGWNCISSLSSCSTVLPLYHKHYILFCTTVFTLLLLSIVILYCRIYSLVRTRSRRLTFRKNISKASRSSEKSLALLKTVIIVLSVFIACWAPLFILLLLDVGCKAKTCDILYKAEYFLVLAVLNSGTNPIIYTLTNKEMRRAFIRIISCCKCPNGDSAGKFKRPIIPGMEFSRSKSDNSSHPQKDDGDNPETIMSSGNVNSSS
How it was run: (§1)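 S1P1 engagement measured as cyclase activity in a homogeneous time-resolved fluorescence (HTRF) assay.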

[3] = Ratio of drug level in brain to plasma in Sprague-Dawley rat; type: ADME; conditions: read-out: BPR
How it was run: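 Abbreviated rat CNS distribution: a single 1.0 mg/kg oral dose, with brain and plasma drug levels measured over 6 h. Brain-to-plasma ratio derived from these levels.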

[4] = target: Sphingosine-1-phosphate receptor 1 (Canis lupus familiaris, UniProt W5VNF7); test: Agonist activity at dog S1P1 receptor assessed as cAMP accumulation by HTRF assay; type: functional; how it was run: as §1
Sequence of Sphingosine-1-phosphate receptor 1 (W5VNF7 whole entry): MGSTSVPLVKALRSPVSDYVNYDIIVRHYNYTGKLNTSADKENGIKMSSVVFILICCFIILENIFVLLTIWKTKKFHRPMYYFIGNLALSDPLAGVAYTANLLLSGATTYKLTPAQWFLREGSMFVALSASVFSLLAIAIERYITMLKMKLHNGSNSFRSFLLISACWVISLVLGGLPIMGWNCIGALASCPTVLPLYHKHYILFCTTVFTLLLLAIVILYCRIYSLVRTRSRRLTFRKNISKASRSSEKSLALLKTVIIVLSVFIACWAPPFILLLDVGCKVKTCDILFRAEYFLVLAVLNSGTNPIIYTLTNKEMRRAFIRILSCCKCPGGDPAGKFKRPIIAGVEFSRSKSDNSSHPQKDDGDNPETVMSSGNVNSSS

[5] = target: Sphingosine 1-phosphate receptor 2 (Homo sapiens, UniProt O95136); test: Agonist activity at human S1P2 receptor by beta-arrestin recruitment assay
Sequence of Sphingosine 1-phosphate receptor 2 (O95136 whole entry): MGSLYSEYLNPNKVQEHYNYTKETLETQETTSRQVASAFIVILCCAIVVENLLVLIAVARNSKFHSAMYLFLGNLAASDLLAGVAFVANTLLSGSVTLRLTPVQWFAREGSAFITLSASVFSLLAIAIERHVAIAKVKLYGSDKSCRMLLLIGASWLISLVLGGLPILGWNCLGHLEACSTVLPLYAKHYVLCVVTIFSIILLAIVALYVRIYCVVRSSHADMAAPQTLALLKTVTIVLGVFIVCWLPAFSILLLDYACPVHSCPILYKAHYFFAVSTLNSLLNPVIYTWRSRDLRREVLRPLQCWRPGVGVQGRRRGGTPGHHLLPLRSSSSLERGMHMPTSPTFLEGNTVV

[6] = target: Sphingosine 1-phosphate receptor 1 (Mus musculus) (UniProt O08530); test: Agonist activity at mouse S1P1 receptor assessed as cAMP accumulation by HTRF assay relative to S1P; type: functional
Sequence of Sphingosine 1-phosphate receptor 1 (Mus musculus) (O08530 whole entry): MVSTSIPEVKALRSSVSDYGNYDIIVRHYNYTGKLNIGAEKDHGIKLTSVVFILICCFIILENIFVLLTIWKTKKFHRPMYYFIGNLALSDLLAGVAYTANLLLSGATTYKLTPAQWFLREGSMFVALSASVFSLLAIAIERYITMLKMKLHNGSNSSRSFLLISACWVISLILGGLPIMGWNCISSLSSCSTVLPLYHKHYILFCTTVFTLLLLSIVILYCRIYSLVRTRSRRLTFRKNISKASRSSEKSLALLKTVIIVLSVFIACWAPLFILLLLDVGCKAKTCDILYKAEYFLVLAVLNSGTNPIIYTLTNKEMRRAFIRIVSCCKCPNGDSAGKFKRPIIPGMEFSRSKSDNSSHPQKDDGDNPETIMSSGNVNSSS

[7] = target: T1, Sphingosine 1-phosphate receptor 1 (Homo sapiens, UniProt P21453); test: Agonist activity at human S1P1 receptor by beta-arrestin recruitment assay relative to S1P
T1 sequence (P21453 whole entry): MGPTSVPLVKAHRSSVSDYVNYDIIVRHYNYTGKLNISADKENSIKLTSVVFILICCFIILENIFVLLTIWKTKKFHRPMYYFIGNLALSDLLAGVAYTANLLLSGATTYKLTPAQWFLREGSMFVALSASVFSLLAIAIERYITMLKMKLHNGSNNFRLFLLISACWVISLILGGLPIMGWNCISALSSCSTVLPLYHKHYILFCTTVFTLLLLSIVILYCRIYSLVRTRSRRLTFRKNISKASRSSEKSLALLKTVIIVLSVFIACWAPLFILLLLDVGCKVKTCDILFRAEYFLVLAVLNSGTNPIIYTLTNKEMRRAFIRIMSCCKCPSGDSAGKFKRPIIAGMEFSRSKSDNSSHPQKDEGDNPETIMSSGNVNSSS

[8] = target: P2Y purinoceptor (Rattus norvegicus); test: Binding affinity to P2Y purinoceptor (rat) by [35S]dATPalphaS competitive binding assay; conditions: read-out: IC50
Cytochrome P450 2C9 = Cytochrome P450 2C9 (Homo sapiens, UniProt P11712); test: Inhibition of CYP2C9 (unknown origin); type: ADME
Sequence of Cytochrome P450 2C9 (P11712 whole entry): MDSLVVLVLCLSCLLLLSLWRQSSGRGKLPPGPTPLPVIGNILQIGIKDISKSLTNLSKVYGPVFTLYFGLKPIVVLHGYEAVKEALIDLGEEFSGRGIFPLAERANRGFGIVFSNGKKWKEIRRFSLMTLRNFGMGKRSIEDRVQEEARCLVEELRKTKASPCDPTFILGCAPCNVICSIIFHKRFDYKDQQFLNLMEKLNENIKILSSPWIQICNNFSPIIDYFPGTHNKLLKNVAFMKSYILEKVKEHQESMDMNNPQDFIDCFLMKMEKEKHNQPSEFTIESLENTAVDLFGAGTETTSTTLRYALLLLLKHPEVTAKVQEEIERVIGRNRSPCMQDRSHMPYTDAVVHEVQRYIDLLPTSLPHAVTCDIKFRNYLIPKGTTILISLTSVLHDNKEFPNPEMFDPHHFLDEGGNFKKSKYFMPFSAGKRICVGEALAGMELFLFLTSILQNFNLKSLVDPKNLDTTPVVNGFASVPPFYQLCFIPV

[9] = target: T1, Sphingosine 1-phosphate receptor 1; test: Agonist activity at human S1P1 receptor assessed as cAMP accumulation by HTRF assay relative to S1P; type: functional
[10] = Tmax in Sprague-Dawley rat at 1 mg/kg, po; type: ADME, organism-based; parameters: dose 1 mg/kg, route oral; conditions: in vivo
[11] = target: T1, Sphingosine 1-phosphate receptor 1; test: Agonist activity at human S1P1 receptor assessed as cAMP accumulation by HTRF assay; type: functional; how it was run: as §1
[12] = Volume of distribution at steady state in Sprague-Dawley rat at 1 mg/kg, iv; type: ADME, organism-based; parameters: dose 1 mg/kg, route intravenous; conditions: in vivo, read-out: Vdss
[13] = target: Voltage-gated inwardly rectifying potassium channel KCNH2 (Homo sapiens, UniProt Q12809); test: Binding affinity to human ERG
Sequence of Voltage-gated inwardly rectifying potassium channel KCNH2 (Q12809 whole entry): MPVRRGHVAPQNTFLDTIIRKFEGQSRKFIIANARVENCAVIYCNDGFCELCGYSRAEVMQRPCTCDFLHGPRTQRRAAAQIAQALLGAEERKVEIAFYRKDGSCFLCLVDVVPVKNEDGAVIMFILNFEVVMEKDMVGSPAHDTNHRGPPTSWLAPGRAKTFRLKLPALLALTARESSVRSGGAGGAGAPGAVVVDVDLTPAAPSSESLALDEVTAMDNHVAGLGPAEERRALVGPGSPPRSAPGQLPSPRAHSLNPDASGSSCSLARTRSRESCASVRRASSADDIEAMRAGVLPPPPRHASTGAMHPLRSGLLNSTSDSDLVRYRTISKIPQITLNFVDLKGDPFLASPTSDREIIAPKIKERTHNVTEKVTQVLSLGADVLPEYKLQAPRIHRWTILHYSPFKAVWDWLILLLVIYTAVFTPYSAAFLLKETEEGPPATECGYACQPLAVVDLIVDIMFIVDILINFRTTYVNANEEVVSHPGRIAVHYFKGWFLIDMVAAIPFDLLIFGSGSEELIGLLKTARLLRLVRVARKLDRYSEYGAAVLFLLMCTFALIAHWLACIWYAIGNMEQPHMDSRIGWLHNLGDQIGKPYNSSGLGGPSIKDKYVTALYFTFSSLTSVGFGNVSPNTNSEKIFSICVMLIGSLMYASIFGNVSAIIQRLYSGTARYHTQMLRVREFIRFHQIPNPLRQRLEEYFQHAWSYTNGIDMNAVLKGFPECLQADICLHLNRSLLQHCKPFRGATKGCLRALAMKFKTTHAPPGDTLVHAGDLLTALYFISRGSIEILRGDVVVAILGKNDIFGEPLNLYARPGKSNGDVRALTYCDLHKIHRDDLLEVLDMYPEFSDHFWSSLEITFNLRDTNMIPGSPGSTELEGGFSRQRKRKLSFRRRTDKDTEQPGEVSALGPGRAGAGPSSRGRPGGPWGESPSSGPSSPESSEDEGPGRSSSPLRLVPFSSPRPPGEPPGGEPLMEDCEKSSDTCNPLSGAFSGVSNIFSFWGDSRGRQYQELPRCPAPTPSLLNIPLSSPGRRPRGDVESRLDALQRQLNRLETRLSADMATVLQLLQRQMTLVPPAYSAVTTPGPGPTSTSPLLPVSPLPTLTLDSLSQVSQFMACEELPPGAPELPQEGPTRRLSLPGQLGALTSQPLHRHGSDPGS

[14] = target: T2, Sphingosine 1-phosphate receptor 4 (Homo sapiens) (UniProt O95977); test: Agonist activity at human S1P4 receptor by beta-arrestin recruitment assay relative to S1P
T2 sequence (whole entry): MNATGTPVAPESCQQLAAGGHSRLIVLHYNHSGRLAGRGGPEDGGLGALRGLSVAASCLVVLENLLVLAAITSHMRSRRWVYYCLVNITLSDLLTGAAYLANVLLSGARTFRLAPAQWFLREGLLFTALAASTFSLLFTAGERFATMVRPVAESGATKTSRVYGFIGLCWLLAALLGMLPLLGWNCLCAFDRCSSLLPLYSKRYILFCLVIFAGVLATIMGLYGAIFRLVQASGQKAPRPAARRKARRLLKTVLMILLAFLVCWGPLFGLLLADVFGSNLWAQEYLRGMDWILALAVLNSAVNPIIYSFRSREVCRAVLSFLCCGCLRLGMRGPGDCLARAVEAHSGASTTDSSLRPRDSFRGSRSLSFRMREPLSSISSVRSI

[15] = target: Sphingosine 1-phosphate receptor 1 (Mus musculus, UniProt O08530); test: Agonist activity at mouse S1P1 receptor assessed as cAMP accumulation by HTRF assay; type: functional; how it was run: as §1
Sequence of Sphingosine 1-phosphate receptor 1 (Mus musculus, UniProt O08530) (O08530 whole entry): as the sequence (O08530 whole entry) above

[16] = target: T3, Sphingosine 1-phosphate receptor 5 (Homo sapiens, UniProt Q9H228); test: Agonist activity at human S1P5 receptor by beta-arrestin recruitment assay relative to S1P
T3 sequence (Q9H228 whole entry): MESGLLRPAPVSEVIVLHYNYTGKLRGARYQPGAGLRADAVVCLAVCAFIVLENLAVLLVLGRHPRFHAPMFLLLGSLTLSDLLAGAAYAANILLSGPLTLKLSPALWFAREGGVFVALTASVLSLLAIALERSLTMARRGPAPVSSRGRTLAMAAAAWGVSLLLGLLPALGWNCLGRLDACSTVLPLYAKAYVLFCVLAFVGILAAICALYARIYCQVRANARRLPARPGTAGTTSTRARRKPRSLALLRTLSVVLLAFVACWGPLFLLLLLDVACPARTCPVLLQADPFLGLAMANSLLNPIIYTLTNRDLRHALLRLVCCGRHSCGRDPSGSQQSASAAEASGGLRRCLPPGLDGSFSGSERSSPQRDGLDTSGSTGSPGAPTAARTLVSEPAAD

[17] = Systemic clearance in Sprague-Dawley rat at 1 mg/kg, iv; type: ADME, organism-based; parameters: dose 1 mg/kg, route intravenous; conditions: in vivo
[18] = Elimination half life in Sprague-Dawley rat at 1 mg/kg, po; type: ADME, organism-based; parameters: dose 1 mg/kg, route oral; conditions: in vivo, read-out: beta t1/2 (converted)
[19] = target: T1, Sphingosine 1-phosphate receptor 1; test: Agonist activity at human S1P1 receptor by beta-arrestin recruitment assay
Rattus norvegicus [20] = organism: Rattus norvegicus; test: Reduction in lymphocyte count in Sprague-Dawley rat; type: functional, organism-based
How it was run: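 A PK/PD model relating plasma drug concentration to circulating lymphocyte counts was used to derive the plasma concentration that reduces lymphocytes by 50% (LL IC50, ng/mL).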

[21] = AUC (0 to infinity) in Sprague-Dawley rat at 1 mg/kg, iv or at 1 mg/kg, po; type: ADME, organism-based; conditions: plasma
[22] = target: Sphingosine 1-phosphate receptor 1 (Macaca mulatta, UniProt H9EUW9); test: Agonist activity at monkey S1P1 receptor assessed as cAMP accumulation by HTRF assay; type: functional; how it was run: as §1
Sequence of Sphingosine 1-phosphate receptor 1 (Macaca mulatta, UniProt H9EUW9) (H9EUW9 whole entry): as the sequence (P21453 whole entry) above, with P3S, H12L, I37T, K41R, S189P, I241M, E365D counted along it

[23] = Oral bioavailability in Sprague-Dawley rat at 1 mg/kg; type: ADME, organism-based; conditions: in vivo
[24] = Cmax in Sprague-Dawley rat at 1 mg/kg, po; type: ADME, organism-based; parameters: dose 1 mg/kg, route oral; conditions: in vivo
[25] = target: T4, Sphingosine 1-phosphate receptor 4 (Homo sapiens, UniProt O95977); test: Agonist activity at human S1P4 receptor by beta-arrestin recruitment assay
T4 sequence (O95977 whole entry): T2 sequence (whole entry)

Rattus norvegicus [26] = organism: Rattus norvegicus; test: Toxicity in telemeterized rat assessed as effect on cardiovascular function; type: organism-based, Heart; conditions: in vivo
[27] = target: Sphingosine 1-phosphate receptor 3 (Homo sapiens, UniProt Q99500); test: Agonist activity at human S1P3 receptor by beta-arrestin recruitment assay
Sequence of Sphingosine 1-phosphate receptor 3 (Q99500 whole entry): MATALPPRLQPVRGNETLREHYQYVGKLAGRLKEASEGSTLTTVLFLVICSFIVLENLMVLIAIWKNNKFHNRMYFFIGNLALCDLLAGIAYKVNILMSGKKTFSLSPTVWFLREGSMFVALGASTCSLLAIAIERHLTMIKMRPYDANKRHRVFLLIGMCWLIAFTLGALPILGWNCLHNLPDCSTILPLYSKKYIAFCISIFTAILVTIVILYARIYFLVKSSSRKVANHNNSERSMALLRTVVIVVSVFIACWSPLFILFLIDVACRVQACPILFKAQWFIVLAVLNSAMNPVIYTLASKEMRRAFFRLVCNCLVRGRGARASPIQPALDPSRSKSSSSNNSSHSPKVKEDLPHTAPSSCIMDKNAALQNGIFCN

[28] = target: Sphingosine 1-phosphate receptor 1 (Macaca mulatta) (UniProt H9EUW9); test: Agonist activity at monkey S1P1 receptor assessed as cAMP accumulation by HTRF assay relative to S1P; type: functional
Sequence of Sphingosine 1-phosphate receptor 1 (Macaca mulatta) (H9EUW9 as listed by the source): as the sequence (P21453 whole entry) above, with P3S, H12L, I37T, K41R, S189P, I241M, E365D counted along it

[29] = target: Sphingosine 1-phosphate receptor 1 (Rattus norvegicus) (UniProt P48303); test: Agonist activity at rat S1P1 receptor assessed as cAMP accumulation by HTRF assay relative to S1P; type: functional
Sequence of Sphingosine 1-phosphate receptor 1 (Rattus norvegicus) (P48303 whole entry): as the sequence (P48303 whole entry) above

[30] = target: T3, Sphingosine 1-phosphate receptor 5; test: Agonist activity at human S1P5 receptor by beta-arrestin recruitment assay
[31] = target: Sphingosine-1-phosphate receptor 1 (Canis lupus familiaris) (UniProt W5VNF7); test: Agonist activity at dog S1P1 receptor assessed as cAMP accumulation by HTRF assay relative to S1P; type: functional
Sequence of Sphingosine-1-phosphate receptor 1 (Canis lupus familiaris) (W5VNF7 as listed by the source): as the sequence (W5VNF7 whole entry) above

EC50 [2]: 0.072 nM
Kp [3]: 0.09
EC50 [4]: 0.049 nM
EC50 [5]: > 10000 nM
Emax [6]: 104%
Emax [7]: 112%
IC50 [8]: 390 nM
IC50 (Cytochrome P450 2C9): 8500 nM
Emax [9]: 94%
Tmax [10]: 4 h
EC50 [11]: 0.025 nM
Vd [12]: 0.9 L/kg
Emax [14]: 85%
EC50 [15]: 0.05 nM
Emax [16]: 84%
clearance [17]: 3.2 mL/min/kg
half-life [18]: 3.44 h
EC50 [19]: 0.63 nM
IC50 (Rattus norvegicus [20]): 0.0104 µg/mL (≈ 0.0237 µM)
AUC(0-inf) [21]: 4210 ng·h/mL
EC50 [22]: 0.038 nM
bioavailability [23]: 76.4%
Cmax [24]: 618 ng/mL
EC50 [25]: 8600 nM
EC50 [27]: > 10000 nM
Emax [28]: 96%
Emax [29]: 93%
EC50 [30]: 47 nM
Emax [31]: 66%
Structure (SMILES): CC(C)Oc1ccc(COc2ccc3c(c2)c(Cl)c2n3CC[C@@H]2CC(=O)O)cc1C#N
Activity [13]: Not Active
Activity (Rattus norvegicus [26]): Non-toxic

Emax [9]: 92%
EC50 [11]: 0.49 nM
Structure (SMILES): N#Cc1cc(COc2ccc3c(c2)cc2n3CCC2CC(=O)O)ccc1C1CCCC1 (racemic)

Emax [9]: 104%
EC50 [11]: 83 nM
Structure (SMILES): N#Cc1ccc(COc2ccc3c(c2)cc2n3CCC2CC(=O)O)cc1C(F)(F)F (racemic)

Emax [9]: 122%
EC50 [11]: 38 nM
Structure (SMILES): COc1ccc(COc2ccc3c(c2)cc2n3CCC2CC(=O)O)cc1C#N (racemic)

EC50 [11]: 0.15 nM
Structure (SMILES): CC(C)Oc1ccc(COc2ccc3c(c2)cc2n3CCC2CC(=O)O)cc1C(F)(F)F (racemic) [listing 1 of 2 here]

EC50 [11]: 0.15 nM
Structure (SMILES): CC(C)Oc1ccc(COc2ccc3c(c2)cc2n3CCC2CC(=O)O)cc1C#N (racemic) [listing 1 of 2 here]

Emax [9]: 105%
Structure (SMILES): CC(C)Oc1ccc(COc2ccc3c(c2)cc2n3CCC2CC(=O)O)cc1C#N (racemic) [listing 2 of 2 here]

Emax [9]: 112%
Structure (SMILES): CC(C)Oc1ccc(COc2ccc3c(c2)cc2n3CCC2CC(=O)O)cc1C(F)(F)F (racemic) [listing 2 of 2 here]

Further lines, the compound ahead of its results:

Structure (SMILES): CCCCCCCCCCCCC/C=C/[C@@H](O)[C@@H](N)COP(=O)(O)O
EC50 [1]: 2.1 nM

Structure (SMILES): O=C(O)CC1CCn2c1cc1cc(OCc3ccc(C4CCCC4)c(C(F)(F)F)c3)ccc12 (racemic)
EC50 [11]: 0.095 nM

Structure (SMILES): O=C(O)CC1CCn2c1cc1cc(OCc3ccc(Cl)c(C(F)(F)F)c3)ccc12 (racemic)
Emax [9]: 116%
EC50 [11]: 150 nM

Structure (SMILES): O=C(O)CC1CCn2c1cc1cc(OCc3ccc(OCF)c(C(F)(F)F)c3)ccc12 (racemic)
Emax [9]: 119%
EC50 [11]: 6.7 nM

Structure (SMILES): O=C(O)CC1CCn2c1cc1cc(OCc3ccc(OCC4CC4)c(C(F)(F)F)c3)ccc12 (racemic)
Emax [9]: 100%
EC50 [11]: 1.1 nM
